# Assay results as given in paper PMC8962836 (Journal of Alzheimer's disease : JAD, 2016).
# Where “and” joins values, the source holds several entries; their conditions need not be identical. Identical values can stand only once. Entries after “also recorded” stand apart in the source; their conditions may differ.
# Legend:
# 3xTgAD mouse model = details: cited from earlier work
# Aβ levels = details: cited from earlier work
# AβPP/PS1 mice [1] = experiment: Contextual fear conditioning; format: in vivo, mouse
# How it was run: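 AβPP/PS1 and WT littermates got daily vehicle or test compound (Tween-80/DMSO, then vehicle-diluted). Training: one mouse per room, 2 min in the conditioning chamber, 0.50 mA foot shock for 2 s in the last 2 s, then 30 s more before returning to the home cage. Contextual freezing was scored. Investigators were blind to treatment and genotype; n = 8–18 per group; mean ± SEM, one-way ANOVA.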
# AβPP/PS1 mice [2] = experiment: 2-day radial-arm water maze; format: in vivo, mouse
# How it was run: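 2-day RAWM in AβPP/PS1 and WT littermates given vehicle or test compound daily. Compounds were dissolved in Tween-80 + DMSO, then diluted with vehicle. Mice were trained […] to find a goal-arm platform, alternating visible and hidden platform. Investigators were blind to treatment and genotype. Data are mean ± SEM, analysed by two-way repeated-measures ANOVA.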
# mice = details: mouse, in vivo
# [3] = test system: calpain (calpain-generated spectrin fragment around 145 kDa); experiment: Spectrin western blotting of hippocampal homogenates after in vivo treatment; parameters: species or system mouse
# How it was run: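 Hippocampi were taken from mice given test compound or vehicle. Tissue was homogenized in 62.5 mM Tris-HCl pH 6.8, 3% LDS, 1 mM DTT, held 10 min at 4°C, sonicated and centrifuged (20,000 rpm, 5 min). Extracts (15 μg/lane; vehicle also 20 μg) ran on 3–8% Tris-Acetate gels. Blots were probed with spectrin and β-III-tubulin antibodies (1:1,000) for the ~145 kDa calpain fragment.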
# calpain 1 = details: read-out: IC50 calpain 1; cited from earlier work
# [4] = test system: Aβ42-induced LTP impairment in hippocampal slices; format: cell-based, mouse; details: compound 650 nM co-administered with Aβ42 (200 nM, 20 min)
# How it was run: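 Mouse transverse hippocampal slices (400 μm) were kept in an interface chamber at 29°C. Aβ42 oligomers were formed overnight at 4°C in ACSF, then diluted in vehicle. Test compound (Tween-80/DMSO stock diluted in vehicle) was perfused with Aβ42 for 20 min before tetanization, and responses were recorded for 120 min. Data are % of control or (co-treatment/Aβ42 alone)×100; mean ± SEM, repeated-measures two-way ANOVA.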
# [5] = Pharmacokinetic assessment in plasma; format: in vivo, ICR mice
# How it was run: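 Male ICR mice (54 total; 3 groups of 18) were dosed i.p. with test compound in Tween-80 + DMSO diluted with vehicle. Plasma was separated by centrifugation (11,000 rpm, 5 min), stored at –80°C, and 25 μl was processed for LC/MS/MS. Calibration standards were spiked into heparinized blank mouse plasma at 3.00–10,000 ng/ml.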
# WT mice = details: mouse, in vivo, ip
# [6] = daily treatment from age 2 months until 7 months
smiles,measurement,setting,value
CCN(CC)Cc1ccc(/C=C/c2ccccc2C(=O)NC(Cc2ccccc2)C(=O)C(N)=O)cc1 (centres unmarked) [A-705253],Activity in 3xTgAD mouse model,3xTgAD mouse model,"rescuing memory defects, and reducing levels of BACE enzyme, Aβ deposits, and overall neuroinflammation"
CC(C)C[C@H](NS(=O)(=O)c1ccccc1)C(=O)N[C@@H](C(C)C)[C@@H](O)c1c(-c2ccccc2)c1=O [BDA-410],Effect on Aβ levels,Aβ levels,do not have any effect on Aβ levels
CC(C)C[C@H](NC(=O)[C@H]1O[C@@H]1C(=O)O)C(=O)NCCCCN=C(N)N [E64],Effect on Aβ levels,Aβ levels,do not have any effect on Aβ levels
O=C(NCc1cn(-c2ccc(F)cc2)nn1)[C@H](Cc1cscn1)NC(=O)[C@H]1O[C@@H]1C(=O)O [NYC488],Contextual fear memory defect in AβPP/PS1 mice,"AβPP/PS1 mice [1]; daily treatment from age 2 months until 3 months, 7.57/7.86/7.83 mg/kg",ameliorated the defect in contextual fear memory
same,Contextual fear memory defect in AβPP/PS1 mice,AβPP/PS1 mice [1]; [6],ameliorated the defect in contextual fear memory
same,RAWM performance of WT littermates,"AβPP/PS1 mice [2]; WT littermates, treatment 2 to 3 months of age",did not affect the WT littermate performance
same,Spatial memory defect (2-day RAWM) in AβPP/PS1 mice,AβPP/PS1 mice [2]; daily treatment from age 2 months until 3 months,ameliorated the defect in spatial memory; also recorded: ameliorated the deficit in RAWM performance
same,Spatial memory defect (2-day RAWM) in AβPP/PS1 mice,AβPP/PS1 mice [2]; [6],ameliorated the defect in spatial memory
same,Clinical signs of toxicity after acute single dose at MTD,mice,No clinical signs of toxicity
same,Prevention of calpain-generated spectrin fragments in hippocampus,"[3]; i.p. treatment for 12 days, same doses as PK",dramatically reduced the amount of fragments
same,Ability to cross the blood-brain barrier and inhibit calpain in the brain,[3]; inferred from spectrin fragment decrease after systemic administration,cross the blood-brain barrier (BBB) and inhibit calpain in the brain
same,IC50,calpain 1,< 100 nM
same,Rescue of Aβ42-induced LTP impairment (phenotypic screening),[4],robust results; also recorded: surpassed E64 benchmark in the LTP rescue assay
same,Absolute bioavailability,"[5]; i.p., equimolar dose (7.57/7.86/7.83 mg/kg)",41.3%
same,Half-life,"[5]; plasma, i.p., equimolar dose (7.57/7.86/7.83 mg/kg)",0.6 h and ~ 0.6 h
same,Absorption,[5]; upon i.p. injection,rapidly absorbed
same,Maximum tolerated dose (MTD),WT mice,200 mg/kg
